{"source": "ChEMBL document CHEMBL1122405", "about": "“Structure--activity relationships for and potentiation of the antimitogenic activity of 2-5A core derived from 2-5A, a mediator of interferon action” (J Med Chem, 1983)", "format_in_all_cases": "functional", "key": {"[1]": {"test_system": "Nucleic Acid", "test": "Percent inhibition of DNA synthesis ([Me-3H] thymidine incorporation) at 50 uM concentration", "outline": "(§1)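 Balb/c 3T3 cells were grown to confluence in Eagle's MEM with 10% fetal calf serum. They were synchronized in serum-free medium containing 10% spent medium, then stimulated with fresh medium plus 10% FCS, with or without oligonucleotide at a final 5 or 50 μM. At set intervals, duplicate cultures were pulsed 1 h with [3H]thymidine (40 Ci/mmol) and TCA-insoluble cpm counted. % inhibition = 100[1 − treated/control], using cpm summed over the control peak DNA-synthesis period (e.g. 15–16, 17–18, 19–20 h).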"}, "[2]": {"test_system": "Nucleic Acid", "test": "Percent inhibition of DNA synthesis ([Me-3H] thymidine incorporation) at 5 uM concentration", "outline": "as §1"}, "[3]": {"test": "Percent inhibition of protein synthesis ([35S]methionine incorporation) at 50 uM concentration", "outline": "(§2)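 Confluent Balb/c 3T3 cells were synchronized in methionine-free, serum-free medium containing 10% spent medium. They were then stimulated with fresh methionine-free medium plus 10% fetal calf serum, with or without oligonucleotide at a final 5 or 50 μM. At set intervals, duplicate cultures were pulse-labeled 1 h with [35S]methionine (147 mCi/mmol) and TCA-insoluble cpm measured. % inhibition = 100[1 − treated cpm/untreated cpm].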"}, "[4]": {"test": "Percent inhibition of protein synthesis ([35S]methionine incorporation) at 5 uM concentration", "outline": "as §2"}}, "data": [{"smiles": "Nc1ncnc2c1ncn2[C@@H]1O[C@H](COP(=O)(O)O[C@@H]2[C@H](O)[C@@H](COP(=O)(O)O[C@@H]3[C@H](O)[C@@H](CO)O[C@H]3n3cnc4c(N)ncnc43)O[C@H]2n2cnc3c(N)ncnc32)[C@@H](O)[C@H]1O", "values": [{"measurement": "inhibition", "setting": "[1]", "value": 48, "unit": "%"}, {"measurement": "inhibition", "setting": "[2]", "value": 14, "unit": "%"}, {"measurement": "inhibition", "setting": "[3]", "value": 14, "unit": "%"}, {"measurement": "inhibition", "setting": "[4]", "value": 0, "unit": "%"}]}, {"smiles": "Nc1ncnc2c1ncn2[C@@H]1O[C@H](COP(=O)(O)O[C@@H]2[C@H](O)[C@@H](COP(=O)(O)O[C@@H]3[C@H](O)[C@@H](COP(=O)(O)OP(=O)(O)OP(=O)(O)O)O[C@H]3n3cnc4c(N)ncnc43)O[C@H]2n2cnc3c(N)ncnc32)[C@@H](O)[C@H]1O", "values": [{"measurement": "inhibition", "setting": "[1]", "value": 27, "unit": "%"}, {"measurement": "inhibition", "setting": "[2]", "value": 11, "unit": "%"}, {"measurement": "inhibition", "setting": "[3]", "value": 21, "unit": "%"}, {"measurement": "inhibition", "setting": "[4]", "value": 11, "unit": "%"}]}, {"smiles": "Nc1ncnc2c1ncn2[C@@H]1O[C@H](COP(=O)(O)O[C@@H]2[C@H](O)[C@@H](COP(=O)(O)O[C@@H]3[C@H](O)[C@@H](COP(=O)(O)O)O[C@H]3n3cnc4c(N)ncnc43)O[C@H]2n2cnc3c(N)ncnc32)[C@@H](O)[C@H]1O", "values": [{"measurement": "inhibition", "setting": "[1]", "value": 54, "unit": "%"}, {"measurement": "inhibition", "setting": "[2]", "value": 15, "unit": "%"}, {"measurement": "inhibition", "setting": "[3]", "value": 33, "unit": "%"}, {"measurement": "inhibition", "setting": "[4]", "value": 0, "unit": "%"}]}]}
